Laboratory results taken from ChEMBL document CHEMBL1949524, “Chiral indolo[3,2-f][3]benzazecine-type dopamine receptor antagonists: synthesis and activity of racemic and enantiopure derivatives” (J Med Chem, 2011).
Calls of active or inactive are those of the source. The rule behind the calls is not given here.

Legend:
D(4) dopamine receptor = biological target: T1, D(4) dopamine receptor (Homo sapiens, UniProt P21917); experiment: Displacement of [3H]spiperone from human dopamine D4.4 receptor expressed in CHO cells; format: cell-based
T1 sequence (P21917 whole entry): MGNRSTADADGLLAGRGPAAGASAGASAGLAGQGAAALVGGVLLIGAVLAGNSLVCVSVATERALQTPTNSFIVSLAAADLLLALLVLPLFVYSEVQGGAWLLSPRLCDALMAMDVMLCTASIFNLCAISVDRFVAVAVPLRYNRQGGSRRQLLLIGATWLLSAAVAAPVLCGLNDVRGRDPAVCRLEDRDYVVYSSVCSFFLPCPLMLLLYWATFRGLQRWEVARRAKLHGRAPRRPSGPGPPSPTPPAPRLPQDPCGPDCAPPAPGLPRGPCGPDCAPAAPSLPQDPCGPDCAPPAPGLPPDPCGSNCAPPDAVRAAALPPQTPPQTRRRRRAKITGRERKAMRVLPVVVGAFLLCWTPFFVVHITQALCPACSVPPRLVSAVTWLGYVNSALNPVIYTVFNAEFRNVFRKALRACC
Outline: (§1)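 Radioligand binding at human receptors, with Ki as the read-out. Ki is the mean (±SEM) of two to three experiments, each run in triplicate.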

D(2) dopamine receptor [1] = biological target: T2, D(2) dopamine receptor (Homo sapiens, UniProt P14416); experiment: Antagonist activity at human dopamine D2L receptor expressed in HEK293 cells assessed inhibition of as quinpirole-induced Ca2+ influx by fluorescence analysis; format: functional, cell-based
Outline: (§2)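 HEK293 cells stably expressing the relevant dopamine receptor were loaded with a fluorescent dye and preincubated with rising concentrations of test compound. Agonist was then added: SKF 38393 for D1, quinpirole for D2. Ca2+-induced fluorescence was read on a microplate reader.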

D(1B) dopamine receptor = D(1B) dopamine receptor (Homo sapiens, UniProt P21918); experiment: Displacement of [3H]SCH23390 from human dopamine D5 receptor expressed in human HEK293 cells; format: cell-based; outline: as §1
D(3) dopamine receptor = D(3) dopamine receptor (Homo sapiens, UniProt P35462); experiment: Displacement of [3H]spiperone from human dopamine D3 receptor expressed in human HEK293 cells; format: cell-based; outline: as §1
D(1A) dopamine receptor [2] = biological target: T3, D(1A) dopamine receptor (Homo sapiens, UniProt P21728); experiment: Displacement of [3H]SCH23390 from human dopamine D1 receptor expressed in human HEK293 cells; format: cell-based; outline: as §1
D(2) dopamine receptor [3] = biological target: T2, D(2) dopamine receptor; experiment: Displacement of [3H]spiperone from human dopamine D2L receptor expressed in human HEK293 cells; format: cell-based; outline: as §1
D(1A) dopamine receptor [4] = biological target: T3, D(1A) dopamine receptor; experiment: Antagonist activity at human dopamine D1 receptor expressed in HEK293 cells assessed as inhibition of SKF38393-induced Ca2+ influx by fluorescence analysis; format: functional, cell-based; outline: as §2

T2 sequence (P14416 whole entry): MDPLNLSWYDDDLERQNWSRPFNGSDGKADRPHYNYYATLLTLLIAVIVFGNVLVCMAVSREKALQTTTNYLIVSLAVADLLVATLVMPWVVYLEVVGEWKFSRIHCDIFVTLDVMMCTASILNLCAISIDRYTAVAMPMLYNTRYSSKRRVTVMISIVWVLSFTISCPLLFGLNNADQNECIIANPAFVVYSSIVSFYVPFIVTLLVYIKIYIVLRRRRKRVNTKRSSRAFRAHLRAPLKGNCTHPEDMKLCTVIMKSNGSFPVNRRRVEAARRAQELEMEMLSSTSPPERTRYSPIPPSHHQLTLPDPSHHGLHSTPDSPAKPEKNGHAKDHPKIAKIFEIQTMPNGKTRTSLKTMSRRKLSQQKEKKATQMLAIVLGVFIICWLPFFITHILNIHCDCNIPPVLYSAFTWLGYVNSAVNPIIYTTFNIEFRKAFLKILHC
T3 sequence (P21728 whole entry): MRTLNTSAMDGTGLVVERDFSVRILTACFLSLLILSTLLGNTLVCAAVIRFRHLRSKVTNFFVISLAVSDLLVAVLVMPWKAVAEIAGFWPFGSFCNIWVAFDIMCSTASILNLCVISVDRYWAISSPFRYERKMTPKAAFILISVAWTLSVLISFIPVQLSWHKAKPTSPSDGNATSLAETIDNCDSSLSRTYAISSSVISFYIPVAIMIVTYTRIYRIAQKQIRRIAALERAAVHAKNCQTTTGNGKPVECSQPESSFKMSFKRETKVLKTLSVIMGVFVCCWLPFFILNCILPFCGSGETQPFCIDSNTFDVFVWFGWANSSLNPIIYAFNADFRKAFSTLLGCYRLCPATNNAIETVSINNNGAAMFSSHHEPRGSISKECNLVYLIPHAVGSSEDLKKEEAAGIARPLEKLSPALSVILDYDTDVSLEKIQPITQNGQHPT
D(1B) dopamine receptor, sequence (P21918 whole entry): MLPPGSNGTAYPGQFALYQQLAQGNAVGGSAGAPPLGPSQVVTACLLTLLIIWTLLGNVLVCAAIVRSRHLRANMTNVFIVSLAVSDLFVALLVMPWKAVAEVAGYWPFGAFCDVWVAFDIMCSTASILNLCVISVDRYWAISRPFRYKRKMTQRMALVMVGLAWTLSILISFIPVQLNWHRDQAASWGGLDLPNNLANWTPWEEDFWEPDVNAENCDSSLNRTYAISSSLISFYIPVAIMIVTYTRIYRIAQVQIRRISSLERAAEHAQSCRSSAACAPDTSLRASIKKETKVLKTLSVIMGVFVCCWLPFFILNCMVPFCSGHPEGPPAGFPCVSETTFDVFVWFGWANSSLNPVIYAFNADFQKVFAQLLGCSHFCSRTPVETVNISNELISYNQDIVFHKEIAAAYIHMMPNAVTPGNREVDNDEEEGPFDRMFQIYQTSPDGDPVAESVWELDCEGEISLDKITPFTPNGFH
D(3) dopamine receptor, sequence (P35462 whole entry): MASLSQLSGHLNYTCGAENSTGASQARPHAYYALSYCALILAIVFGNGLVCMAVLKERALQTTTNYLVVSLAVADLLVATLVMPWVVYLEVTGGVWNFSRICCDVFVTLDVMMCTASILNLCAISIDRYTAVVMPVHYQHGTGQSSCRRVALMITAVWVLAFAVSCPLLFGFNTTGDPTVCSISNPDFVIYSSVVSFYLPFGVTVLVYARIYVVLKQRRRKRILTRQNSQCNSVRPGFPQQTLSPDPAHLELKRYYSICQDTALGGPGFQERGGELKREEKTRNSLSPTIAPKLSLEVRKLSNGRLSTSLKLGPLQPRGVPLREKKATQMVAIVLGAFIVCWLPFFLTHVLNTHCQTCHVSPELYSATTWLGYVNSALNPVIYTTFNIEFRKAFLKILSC

Row | SMILES | Ki (D(4) dopamine receptor) | inhibition (D(2) dopamine receptor [1]) | Ki (D(1B) dopamine receptor) | Ki (D(3) dopamine receptor) | Ki (D(1A) dopamine receptor [2]) | Ki (D(2) dopamine receptor [3]) | inhibition (D(1A) dopamine receptor [4])
1 | C[C@@H]1Cc2c([nH]c3ccccc23)Cc2ccccc2CCN1C | > 10000 nM | Active | 389 nM | > 10000 nM | 640 nM | > 10000 nM | Active
2 | CN1CCc2ccccc2Cc2[nH]c3ccccc3c2CC1C(=O)O (racemic) | > 10000 nM | Active | 657 nM | > 10000 nM | > 10000 nM | > 10000 nM | Active
3 | CN1CCc2ccccc2Cc2[nH]c3ccccc3c2C[C@H]1CO | 4860 nM | Active | 91.4 nM | 4680 nM | 114 nM | 2920 nM | Active

Stronger by Ki (D(4) dopamine receptor), values ahead:

Row | Ki (D(4) dopamine receptor) | inhibition (D(2) dopamine receptor [1]) | Ki (D(1B) dopamine receptor) | Ki (D(3) dopamine receptor) | Ki (D(1A) dopamine receptor [2]) | Ki (D(2) dopamine receptor [3]) | inhibition (D(1A) dopamine receptor [4]) | SMILES
4 | 64.1 nM | Active | 4.4 nM | 304 nM | 6.1 nM | 85.3 nM | Active | C[C@H]1Cc2c([nH]c3ccccc23)Cc2ccccc2CCN1C
5 | 408 nM | Active | 11.4 nM | 681 nM | 10.3 nM | 268 nM | Active | CN1CCc2ccccc2Cc2[nH]c3ccccc3c2C[C@@H]1CO
